Laboratory results taken from ChEMBL document CHEMBL3865828, “Total synthesis of 8-(6″-umbelliferyl)-apigenin and its analogs as anti-diabetic reagents” (2016).
Activity calls are given as the source filed them. The calls are words filed in the database; no cut-off is given here.

Columns and labels:
Assay type in all cases: functional
[1] = tested on: 3T3-L1; assay: Increase in 2-NBDG uptake in serum-starved mouse 3T3L1 adipocytes at 1 mM measured under basal condition by inverted fluorescence microscopy
Summary of the method: (§1)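 Adipocytes from 3T3-L1 cells, differentiated 2 days post-confluence in DMEM with 0.5 mM IBMX, dexamethasone and insulin for 48 h, then 2 days in DMEM (10% FBS) with insulin alone. Used 8–10 days after differentiation start. After 1-h serum starvation, cells got agents in KRH for 0.5 h, then […] 2-NBDG for 1 h. They were washed 3× with KRH and imaged by inverted fluorescence microscopy. Metformin was the control.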

[2] = tested on: 3T3-L1; assay: Increase in glucose uptake in serum-starved mouse 3T3L1 adipocytes at 1 mmol/L pretreated followed by glucose addition measured under basal condition by glucose oxidase peroxidase method
Summary of the method: (§2)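 3T3-L1 adipocytes, used 8–10 days after differentiation (IBMX/dexamethasone/insulin for 48 h, then insulin for 2 days), were incubated with agents in KRH buffer. Glucose in KRH was measured at 0 h and 4 h by glucose oxidase–peroxidase kit, and the difference was taken as consumed glucose. Metformin was the positive control. Data are mean ± SEM of independent experiments.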

[3] = tested on: 3T3-L1; assay: Increase in glucose uptake in serum-starved mouse 3T3L1 adipocytes at 10 uM pretreated followed by glucose addition measured under basal condition by glucose oxidase peroxidase method; summary of the method: as §2
[4] = tested on: 3T3-L1; assay: Increase in 2-NBDG uptake in serum-starved mouse 3T3L1 adipocytes at 10 uM measured under basal condition by inverted fluorescence microscopy; summary of the method: as §1

CN(C)C(=N)NC(=N)N
Activity [1]: Active | Activity [2]: Active

O=c1cc(-c2ccc(O)cc2)oc2cc(O)cc(O)c12
Activity [3]: Active

O=c1cc(-c2ccccc2)oc2cc(O)cc(O)c12
Activity [3]: Active

COc1cc2oc(=O)ccc2cc1-c1c(O)cc(O)c2c(=O)c(O)c(-c3ccc(O)c(O)c3)oc12
Activity [3]: Active | Activity [4]: Active

COc1cc2oc(=O)ccc2cc1-c1c(O)cc(O)c2c(=O)cc(-c3ccccc3)oc12
Activity [3]: Active

COc1cc2oc(=O)ccc2cc1-c1c(O)cc(O)c2c(=O)cc(-c3ccc(O)c(O)c3)oc12
Activity [3]: Active | Activity [4]: Active

O=c1c(O)c(-c2ccc(O)c(O)c2)oc2cc(O)cc(O)c12
Activity [3]: Active

COc1cc2oc(=O)ccc2cc1-c1c(O)cc(O)c2c(=O)cc(-c3ccc(O)cc3)oc12
Activity [3]: 57% | Activity [4]: Active

O=c1ccc2cc(-c3c(O)cc(O)c4c(=O)cc(-c5ccccc5)oc34)c(O)cc2o1
Activity [3]: Active

O=c1ccc2cc(-c3c(O)cc(O)c4c(=O)cc(-c5ccc(O)cc5)oc34)c(O)cc2o1
Activity [3]: 48% | Activity [4]: Active

O=c1cc(-c2ccc(O)c(O)c2)oc2cc(O)cc(O)c12
Activity [3]: Active
